{"source": "ChEMBL document CHEMBL4513216", "about": "“Probing the Open Global Health Chemical Diversity Library for Multistage-Active Starting Points for Next-Generation Antimalarials” (ACS Infect Dis, 2020)", "experiment": "Toxicity liver stage against HepG2, at 10uM", "assay_type": "cell-based", "parameters": "test concentration 10 uM, cell line HepG2-A16-CD81EGFP", "settings": "human, HepG2-A16-CD81EGFP cells; read-out: INHIBITION", "in_short": "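Uninfected HepG2-A16-CD81EGFP cells, 3 × 10^3 per well, 1536-well, plated on prespotted compound at 10 μM final, parasite-free screening media added to match infected plates; puromycin 10 μM positive, DMSO 0.5% negative; run in parallel with 48 h PbLuc assay at 37 °C, 5% CO2; viability by CellTiter-Glo luminescence, normalized to controls.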"}
{"smiles": "CCSc1nc2ccccc2c(=O)n1OCC(=O)OC", "values": [{"measurement": "cytotoxicity at 10 µM", "result": -5.49, "unit": "%"}]}
{"smiles": "CN1CC[C@H](c2nnc(-c3cncn3C)o2)C1", "values": [{"measurement": "cytotoxicity at 10 µM", "result": -2.88, "unit": "%"}]}
{"smiles": "CC(=O)N1N=C(COc2ccc3c(c2)OCO3)OC1c1cccc(Cl)c1", "note": "(stereo not given)", "values": [{"measurement": "cytotoxicity at 10 µM", "result": -1.77, "unit": "%"}]}
{"smiles": "Cc1nnsc1C(=O)NCCn1ccc(-c2ccncc2)n1", "values": [{"measurement": "cytotoxicity at 10 µM", "result": 1.92, "unit": "%"}]}
{"smiles": "Cc1cncc(Oc2ccc(CN)cc2)n1", "values": [{"measurement": "cytotoxicity at 10 µM", "result": 9.81, "unit": "%"}]}
{"smiles": "CCc1cnc(N2CCC3(CCN(Cc4cccc(C)c4)C3=O)C2)nc1", "note": "(stereo not given)", "values": [{"measurement": "cytotoxicity at 10 µM", "result": -0.891, "unit": "%"}]}
{"smiles": "COc1cccc(CC(=O)N2CCc3ncnc(C)c3CC2)c1", "values": [{"measurement": "cytotoxicity at 10 µM", "result": -1.59, "unit": "%"}]}
{"smiles": "COCCC(=O)N1CCC2(COCc3cnc(NCC4CC4)nc32)C1", "note": "(stereo not given)", "values": [{"measurement": "cytotoxicity at 10 µM", "result": 6.24, "unit": "%"}]}
{"smiles": "COc1cc(C2SCC(=O)Nc3n[nH]cc32)cc(OC)c1O", "note": "(stereo not given)", "values": [{"measurement": "cytotoxicity at 10 µM", "result": 7.85, "unit": "%"}]}
{"smiles": "CCn1nc(C)c2c1cnn2CCNS(=O)(=O)c1cccs1", "values": [{"measurement": "cytotoxicity at 10 µM", "result": 4.51, "unit": "%"}]}
{"smiles": "CN(C(=O)c1cn(C)cn1)[C@@H]1CCC[C@@H](Oc2ccccc2)[C@@H]1O", "values": [{"measurement": "cytotoxicity at 10 µM", "result": 23, "unit": "%"}]}
{"smiles": "O=S(=O)(c1ccccc1F)N1CCCC(c2nccs2)C1", "note": "(stereo not given)", "values": [{"measurement": "cytotoxicity at 10 µM", "result": -11, "unit": "%"}]}
{"smiles": "NCCn1nc(C2CCN(Cc3ccccc3)C2)c2nccnc21", "note": "(stereo not given)", "values": [{"measurement": "cytotoxicity at 10 µM", "result": 0.975, "unit": "%"}]}
{"smiles": "CC(=O)N1CCC(c2cc(C(F)(F)F)nc3nccn23)CC1", "values": [{"measurement": "cytotoxicity at 10 µM", "result": -2.11, "unit": "%"}]}
{"smiles": "COCCN1CCCC1c1nccnc1Nc1nccs1", "note": "(stereo not given)", "values": [{"measurement": "cytotoxicity at 10 µM", "result": -7.55, "unit": "%"}]}
{"smiles": "COc1cccc(CN2CC[C@H]3[C@@H](C2)[C@H](c2ccsc2)CN3C(C)=O)c1", "values": [{"measurement": "cytotoxicity at 10 µM", "result": -5.61, "unit": "%"}]}
{"smiles": "CC(=O)N1CC2(CCN(Cc3ccc(Cl)cc3)CC2)Cc2ccccc21", "values": [{"measurement": "cytotoxicity at 10 µM", "result": 14.2, "unit": "%"}]}
{"smiles": "CC(C)c1nnc(NC(=O)C2CSCN2C(=O)C2CCC2)s1", "note": "(stereo not given)", "values": [{"measurement": "cytotoxicity at 10 µM", "result": 5.04, "unit": "%"}]}
{"smiles": "CCCN1CCCN(C(=O)c2ccc(Oc3cccnc3)cc2)CC1", "values": [{"measurement": "cytotoxicity at 10 µM", "result": -46.9, "unit": "%"}]}
{"smiles": "COCCCc1nc(-c2ccc(S(=O)(=O)N3CCCC3)cc2)cs1", "values": [{"measurement": "cytotoxicity at 10 µM", "result": -46.3, "unit": "%"}]}
{"smiles": "Cc1ccc(C(=O)N(C)S(C)(=O)=O)cc1Cl", "values": [{"measurement": "cytotoxicity at 10 µM", "result": -46.5, "unit": "%"}]}
{"smiles": "CC(O)CN(Cc1cccc(C(=O)N(C)C)c1)c1ccccc1", "note": "(stereo not given)", "values": [{"measurement": "cytotoxicity at 10 µM", "result": 2.45, "unit": "%"}]}
{"smiles": "CC1CN(C)CCN1C(=O)COc1cccc(Oc2ccccn2)c1", "note": "(stereo not given)", "values": [{"measurement": "cytotoxicity at 10 µM", "result": 10.7, "unit": "%"}]}
{"smiles": "CCC(c1ccccc1)S(=O)(=O)CCO", "note": "(stereo not given)", "values": [{"measurement": "cytotoxicity at 10 µM", "result": -136, "unit": "%"}]}
{"smiles": "Cc1ncc(S(=O)(=O)N(CC(C)C)c2cccc(O)c2)s1", "values": [{"measurement": "cytotoxicity at 10 µM", "result": -41.2, "unit": "%"}]}
{"smiles": "Cc1cc(C(=O)N2CCCC2CN2CCCC2)no1", "note": "(stereo not given)", "values": [{"measurement": "cytotoxicity at 10 µM", "result": 10, "unit": "%"}]}
{"smiles": "CN(C)Cc1ccc(C(=O)N2CCCC(n3cccn3)C2)cc1", "note": "(stereo not given)", "values": [{"measurement": "cytotoxicity at 10 µM", "result": -0.798, "unit": "%"}]}
{"smiles": "CC(=O)N1CCC(NC(=O)c2cc(Cl)ccc2O)CC1", "values": [{"measurement": "cytotoxicity at 10 µM", "result": 0.0966, "unit": "%"}]}
{"smiles": "Cc1nc(C(=O)NS(=O)(=O)c2cccc(C#N)c2)cs1", "values": [{"measurement": "cytotoxicity at 10 µM", "result": -1.95, "unit": "%"}]}
{"smiles": "COCCN1CCC(NC(=O)C/C=C/c2ccc(C(C)C)cc2)CC1", "values": [{"measurement": "cytotoxicity at 10 µM", "result": -0.616, "unit": "%"}]}
{"smiles": "Cn1c(C2CCCCN2C(=O)CN2CCCC2=O)nc2ccccc21", "note": "(stereo not given)", "values": [{"measurement": "cytotoxicity at 10 µM", "result": -0.62, "unit": "%"}]}
{"smiles": "CNC(=O)NC(=O)C(C)N1CCC(c2c[nH]c3ccc(OC)cc23)CC1", "note": "(stereo not given)", "values": [{"measurement": "cytotoxicity at 10 µM", "result": 12.5, "unit": "%"}]}
{"smiles": "CC(NC(=O)CCn1cccn1)c1cccs1", "note": "(stereo not given)", "values": [{"measurement": "cytotoxicity at 10 µM", "result": -3.57, "unit": "%"}]}
{"smiles": "CC(C)(C)n1ncc2c1CCCC2NCc1ccc2c(c1)CCO2", "note": "(stereo not given)", "values": [{"measurement": "cytotoxicity at 10 µM", "result": 2.55, "unit": "%"}]}
{"smiles": "Cc1nc(C)c(C(=O)Nc2cccc(CN3CCC(CO)CC3)c2)o1", "values": [{"measurement": "cytotoxicity at 10 µM", "result": -154, "unit": "%"}]}
{"smiles": "CCn1cc(S(=O)(=O)NC(=O)CCc2c[nH]c3ccccc23)cn1", "values": [{"measurement": "cytotoxicity at 10 µM", "result": -11.3, "unit": "%"}]}
{"smiles": "COCc1ccc(C(=O)NS(=O)(=O)c2ccc3c(c2)CCC(=O)N3)cc1", "values": [{"measurement": "cytotoxicity at 10 µM", "result": -1.89, "unit": "%"}]}
{"smiles": "Cc1nnc(C(C)N2CCc3[nH]c4ccc(Cl)cc4c3C2)o1", "note": "(stereo not given)", "values": [{"measurement": "cytotoxicity at 10 µM", "result": -9.77, "unit": "%"}]}
{"smiles": "Cc1ccnc(NC(=O)C2CCN(CCCn3ccnc3)CC2)c1", "values": [{"measurement": "cytotoxicity at 10 µM", "result": -57.9, "unit": "%"}]}
{"smiles": "COc1cccc(CN(C)Cc2nc(C(C)C)no2)c1", "values": [{"measurement": "cytotoxicity at 10 µM", "result": -43.6, "unit": "%"}]}
{"smiles": "Clc1cccc(-c2noc(CCN3CCN(c4ccncc4)CC3)n2)c1", "values": [{"measurement": "cytotoxicity at 10 µM", "result": 24, "unit": "%"}]}
{"smiles": "CCOCCNC(=O)C(CCSC)NC(=O)c1ccc2ccccc2n1", "note": "(stereo not given)", "values": [{"measurement": "cytotoxicity at 10 µM", "result": -9.95, "unit": "%"}]}
{"smiles": "Cc1cc(NC(N)=O)ccc1C(=O)N(C)C", "values": [{"measurement": "cytotoxicity at 10 µM", "result": 12.2, "unit": "%"}]}
{"smiles": "CC(O)CN1CCN(Cc2csc(-c3ncccn3)n2)CC1", "note": "(stereo not given)", "values": [{"measurement": "cytotoxicity at 10 µM", "result": 5.4, "unit": "%"}]}
{"smiles": "Cc1nnc([C@@]23CCO[C@@H]2CCN(S(=O)(=O)c2ccccc2)C3)o1", "values": [{"measurement": "cytotoxicity at 10 µM", "result": -99.4, "unit": "%"}]}
{"smiles": "CC(C)Nc1ncnc2c1CCN(C(=O)CCc1ccccc1)CC2", "values": [{"measurement": "cytotoxicity at 10 µM", "result": -72, "unit": "%"}]}
{"smiles": "CC(C)NC(=O)N1CC(=O)c2sc(Nc3ccc(C#N)cc3)nc2C1", "values": [{"measurement": "cytotoxicity at 10 µM", "result": -7.77, "unit": "%"}]}
{"smiles": "CN(CCCc1ccccc1)C(=O)c1cn2c(n1)CNCC2", "values": [{"measurement": "cytotoxicity at 10 µM", "result": -52.4, "unit": "%"}]}
{"smiles": "CC(C)n1ccnc1C1CCCN(c2nc3ccccc3s2)C1", "note": "(stereo not given)", "values": [{"measurement": "cytotoxicity at 10 µM", "result": 5.07, "unit": "%"}]}
{"smiles": "O=C(CCN1CCCC(CC2CC2)(C(=O)O)C1)NC1CCCC1", "note": "(stereo not given)", "values": [{"measurement": "cytotoxicity at 10 µM", "result": 18.7, "unit": "%"}]}
{"smiles": "CC(C)N1CCC(C(=O)NC[C@H]2CCc3ccccc3O2)CC1", "values": [{"measurement": "cytotoxicity at 10 µM", "result": 11.1, "unit": "%"}]}
{"smiles": "CC(C)C[C@H](Nc1nc(C2CCCC2)nc2c1cnn2C)C(N)=O", "values": [{"measurement": "cytotoxicity at 10 µM", "result": -42.3, "unit": "%"}]}
{"smiles": "OC(c1ccccn1)C1CCN(Cc2cc3n(n2)CCNC3)CC1", "note": "(stereo not given)", "values": [{"measurement": "cytotoxicity at 10 µM", "result": 15.4, "unit": "%"}]}
{"smiles": "COc1ccc(-c2cc(N)ccn2)c(OC)c1OC", "values": [{"measurement": "cytotoxicity at 10 µM", "result": 11.4, "unit": "%"}]}
{"smiles": "C[C@@H]1CN(Cc2cc(C3CCCCC3)no2)CC[C@]1(C)O", "values": [{"measurement": "cytotoxicity at 10 µM", "result": -13.2, "unit": "%"}]}
